≈ marks a conversion by molar mass, not a printed value. Calls of active or inactive are those of the source. The calls are words filed in the database; no cut-off is given here.
Experiments:
Staphylococcus aureus [1] = experiment: Antibacterial activity against methicillin-resistant Staphylococcus aureus USA300 NRS384 after 20 hrs by broth microdilution assay; format: functional; details: USA300 NRS384, 20 h
Staphylococcus aureus [2] = experiment: Bactericidal activity against methicillin-resistant Staphylococcus aureus NRS123 (USA400) incubated for 20 hrs followed by replating on tryptic soy agar plates and further incubated for 18 hrs by broth microdilution assay; format: functional
Staphylococcus aureus [3] = experiment: Antibacterial activity against methicillin-resistant Staphylococcus aureus NRS123 (USA400) after 20 hrs by broth microdilution assay; format: functional
Staphylococcus aureus [4] = experiment: Antibacterial activity against methicillin-resistant Staphylococcus aureus USA100 NRS382 after 20 hrs by broth microdilution assay; format: functional; details: USA100 NRS382, 20 h
Staphylococcus aureus [5] = experiment: Antibacterial activity against methicillin-resistant Staphylococcus aureus USA200 NRS383 after 20 hrs by broth microdilution assay; format: functional; details: USA200 NRS383, 20 h
Staphylococcus aureus [6] = experiment: Bactericidal activity against vancomycin-resistant Staphylococcus aureus isolate 10 incubated for 20 hrs followed by replating on tryptic soy agar plates and further incubated for 18 hrs by broth microdilution assay; format: functional
How it was run: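 From MIC wells without visible growth, an aliquot was spotted onto Tryptic soy agar and incubated at 37 °C for at least 18 h; MBC = lowest concentration inhibiting 99.9% of bacterial growth.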

Staphylococcus aureus [7] = experiment: Antibacterial activity against vancomycin-resistant Staphylococcus aureus isolate 10 after 20 hrs by broth microdilution assay; format: functional; details: isolate 10, 20 h
Staphylococcus aureus [8] = experiment: Bactericidal activity against methicillin-resistant Staphylococcus aureus USA300 NRS384 incubated for 20 hrs followed by replating on tryptic soy agar plates and further incubated for 18 hrs by broth microdilution assay; format: functional
Staphylococcus aureus [9] = experiment: Bactericidal activity against methicillin-resistant Staphylococcus aureus USA200 NRS383 incubated for 20 hrs followed by replating on tryptic soy agar plates and further incubated for 18 hrs by broth microdilution assay; format: functional
Staphylococcus aureus [10] = experiment: Bactericidal activity against methicillin-resistant Staphylococcus aureus USA100 NRS382 incubated for 20 hrs followed by replating on tryptic soy agar plates and further incubated for 18 hrs by broth microdilution assay; format: functional
[11] = Intrinsic clearance in human liver microsomes in presence of NADPH by LC-MS/MS analysis; format: ADME, microsome; details: read-out: CLH
How it was run: (§1)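 Human liver microsomal protein was incubated in duplicate at 37 °C in 100 mM potassium phosphate, 2 mM NADPH, 3 mM MgCl2, pH 7.4. Samples were taken at 0, 10, 20, 40 and 60 min and stopped with ice-cold methanol containing an internal standard. Half-life was derived from depletion. CLint = ln(2)/(T1/2 × microsomal protein concentration).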

[12] = Half life in human liver microsomes in absence of NADPH by LC-MS/MS analysis; format: ADME, microsome
How it was run: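 Human liver microsomes were incubated in duplicate at 37 °C in 100 mM potassium phosphate with 3 mM MgCl2, pH 7.4, without NADPH to detect NADPH-free degradation. Aliquots were taken at 0, 10, 20, 40 and 60 min and quenched in ice-cold methanol containing an internal standard, then held at least 10 min at -20 °C before water was added. Half-life was taken from compound depletion.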

[13] = Half life in human liver microsomes in presence of NADPH by LC-MS/MS analysis; format: ADME, microsome; details: liver microsomes; how it was run: as §1
Staphylococcus aureus [14] = experiment: Antibacterial activity against Staphylococcus aureus RN4220 NRS107 after 20 hrs by broth microdilution assay; format: functional; details: RN4220 NRS107, 20 h
Staphylococcus aureus [15] = experiment: Bactericidal activity against Staphylococcus aureus RN4220 NRS107 incubated for 20 hrs followed by replating on tryptic soy agar plates and further incubated for 18 hrs by broth microdilution assay; format: functional
Staphylococcus aureus [16] = experiment: Bactericidal activity against vancomycin-resistant Staphylococcus aureus isolate 4 incubated for 20 hrs followed by replating on tryptic soy agar plates and further incubated for 18 hrs by broth microdilution assay; format: functional
Staphylococcus aureus [17] = experiment: Antibacterial activity against vancomycin-resistant Staphylococcus aureus isolate 4 after 20 hrs by broth microdilution assay; format: functional; details: isolate 4, 20 h
Staphylococcus aureus [18] = experiment: Inhibition of cell wall synthesis in Staphylococcus aureus RN4220 NRS107 assessed as UDP-N-acetylmuramyl pentapeptide formation at 10 times MIC incubated for 30 mins by HPLC-MS analysis; format: functional, organism-based
Staphylococcus aureus [19] = experiment: Antibacterial activity against methicillin-resistant Staphylococcus aureus NRS123 (USA400) infected in mouse J774 cells assessed as reduction in bacterial colony forming units at 16 ug/ml after 24 hrs relative to control; format: functional
How it was run: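 J774 macrophages in DMEM + 10% FBS, 37 °C, 5% CO2, infected with USA400 at MOI ~100:1; after 1 h, gentamicin (50 µg/mL) wash; agent at 16 µg/mL in triplicate; at time point, gentamicin wash, lysis in 0.1% Triton X-100, serial dilution, TSA plating 18-22 h at 37 °C; % CFU/mL reduction versus untreated; t-test.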

Staphylococcus aureus [20] = experiment: Bactericidal activity against methicillin-resistant Staphylococcus aureus NRS123 (USA400) assessed as time required for complete bacterial elimination after 24 hrs by time-kill assay; format: functional
Staphylococcus aureus [21] = experiment: Antibacterial activity against methicillin-resistant Staphylococcus aureus USA300 NRS384 infected in Caenorhabditis elegans AU37 assessed as reduction in bacterial burden at 20 ug/ml after 18 hrs by microscopic analysis; format: functional
Bacillus subtilis [22] = experiment: Inhibition of cell wall biosynthesis in Bacillus subtilis assessed as induction of large bulges formation at 1.875 ug/ml incubated for 2 hrs by FM-4-64 staining based assay; format: functional, organism-based
How it was run: (§2)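 B. subtilis grown in LB at 37 °C to OD600 ~0.2, then treated with or without the osmotic stabiliser MSM for 2 h; stained with FM 4-64 (1 µg/mL, membranes), DAPI (1 µg/mL, DNA) and SYTOX Green (1 µg/mL, lysis); imaged by deconvolution fluorescence microscopy.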

Bacillus subtilis [23] = experiment: Inhibition of cell wall biosynthesis in Bacillus subtilis assessed as induction of formation of misshapen cells at 1.875 ug/ml incubated for 2 hrs by FM-4-64 staining based assay; format: functional, organism-based; how it was run: as §2
Bacillus subtilis [24] = experiment: Inhibition of cell wall biosynthesis in Bacillus subtilis assessed as induction of large bulges formation at 37.5 ug/ml incubated for 2 hrs by FM-4-64 staining based assay; format: functional, organism-based
How it was run: (§3)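 B. subtilis was grown in LB at 37 °C to OD600 ~0.2, then treated for 2 h with or without the osmotic stabiliser MSM. Cells were stained with FM 4-64 (1 µg/mL, membranes), DAPI (1 µg/mL, DNA) and SYTOX Green (1 µg/mL, lysis). Morphology was scored by deconvolution fluorescence microscopy against untreated cells.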

Bacillus subtilis [25] = experiment: Inhibition of cell wall biosynthesis in Bacillus subtilis assessed as induction of formation of misshapen cells at 37.5 ug/ml incubated for 2 hrs by FM-4-64 staining based assay; format: functional, organism-based; how it was run: as §3

SMILES | MIC (Staphylococcus aureus [1]) [µg/mL] | MBC (Staphylococcus aureus [2]) [µg/mL] | MIC (Staphylococcus aureus [3]) [µg/mL] | MBC (Staphylococcus aureus [6]) [µg/mL] | MIC (Staphylococcus aureus [7]) [µg/mL] | MBC (Staphylococcus aureus [8]) [µg/mL] | MBC (Staphylococcus aureus [9]) [µg/mL] | MBC (Staphylococcus aureus [10]) [µg/mL] | MBC (Staphylococcus aureus [15]) [µg/mL] | other results
Cc1nc(-c2ccc3ccccc3c2)sc1-c1cnc(-c2cccnc2)s1 | 16 (≈ 41.5 µM) | > 64 | 16 (≈ 41.5 µM) | 16 (≈ 41.5 µM) | 16 (≈ 41.5 µM) | 64 (≈ 166 µM) | > 64 | > 64 |  | MIC (Staphylococcus aureus [4]): 8 µg/mL (≈ 20.8 µM); MIC (Staphylococcus aureus [5]): 8 µg/mL (≈ 20.8 µM)
Cc1nc(-c2ccc(-c3ccccc3)cc2)sc1-c1cnc(NN)s1 | 16 (≈ 43.9 µM) | > 64 | 16 (≈ 43.9 µM) | 16 (≈ 43.9 µM) | 16 (≈ 43.9 µM) | 64 (≈ 176 µM) | > 64 | > 64 |  | MIC (Staphylococcus aureus [4]): 8 µg/mL (≈ 21.9 µM); MIC (Staphylococcus aureus [5]): 8 µg/mL (≈ 21.9 µM)
Cc1nc(-c2ccc(-c3ccccc3)cc2)sc1-c1cnc(N)s1 | > 64 | > 64 | > 64 | > 64 | > 64 | > 64 |  |  |  | 
CCCCc1ccc(-c2nc(C)c(/C(C)=N/NC(=N)N)s2)cc1 |  |  |  |  |  |  |  |  |  | microsomal CLint [11]: 80.3 µL/min/mg; t1/2 [12]: > 240 min; half-life [13]: 28.8 min
CCCCc1ccc(-c2nc(C)c(-c3cnc(NN)s3)s2)cc1 | 16 (≈ 46.4 µM) | 16 (≈ 46.4 µM) | 16 (≈ 46.4 µM) | > 64 | > 64 | 16 (≈ 46.4 µM) |  |  | 32 (≈ 92.9 µM) | MIC (Staphylococcus aureus [14]): 16 µg/mL (≈ 46.4 µM)
CCCCc1ccc(-c2nc(C)c(-c3cnc(NC(=N)N)s3)s2)cc1 | 16 (≈ 43.1 µM) | 16 (≈ 43.1 µM) | 16 (≈ 43.1 µM) | 8 (≈ 21.5 µM) | 8 (≈ 21.5 µM) | 16 (≈ 43.1 µM) |  |  | 32 (≈ 86.1 µM) | MIC (Staphylococcus aureus [14]): 16 µg/mL (≈ 43.1 µM); MBC (Staphylococcus aureus [16]): 8 µg/mL (≈ 21.5 µM); MIC (Staphylococcus aureus [17]): 8 µg/mL (≈ 21.5 µM)
CCCCc1ccc(-c2nc(C)c(-c3cnc(-c4cccnc4)s3)s2)cc1 | 16 (≈ 40.9 µM) | 16 (≈ 40.9 µM) | 16 (≈ 40.9 µM) | > 64 | > 64 | 16 (≈ 40.9 µM) |  |  | 32 (≈ 81.7 µM) | MIC (Staphylococcus aureus [14]): 16 µg/mL (≈ 40.9 µM); MBC (Staphylococcus aureus [16]): > 64 µg/mL; MIC (Staphylococcus aureus [17]): > 64 µg/mL
CN[C@H](CC(C)C)C(=O)N[C@H]1C(=O)N[C@@H](CC(N)=O)C(=O)N[C@H]2C(=O)N[C@H]3C(=O)N[C@H](C(=O)N[C@H](C(=O)O)c4cc(O)cc(O)c4-c4cc3ccc4O)[C@H](O)c3ccc(c(Cl)c3)Oc3cc2cc(c3O[C@@H]2O[C@H](CO)[C@@H](O)[C@H](O)[C@H]2O[C@H]2C[C@](C)(N)[C@H](O)[C@H](C)O2)Oc2ccc(cc2Cl)[C@H]1O [VANCOMYCIN] |  |  |  | > 512 | ≥ 512 |  |  |  |  | inhibition (Staphylococcus aureus [18]): Active; Activity (Staphylococcus aureus [19]): inactive; MIC (Staphylococcus aureus [17]): > 512 µg/mL; Time (Staphylococcus aureus [20]): 24 h; Activity (Staphylococcus aureus [21]): inactive
Cc1nc(-c2ccc(-c3ccccc3)cc2)sc1-c1cnc(-c2cccnc2)s1 | 16 (≈ 38.9 µM) | > 64 | 16 (≈ 38.9 µM) | 16 (≈ 38.9 µM) | 16 (≈ 38.9 µM) | 64 (≈ 156 µM) | > 64 | > 64 |  | MIC (Staphylococcus aureus [4]): 8 µg/mL (≈ 19.4 µM); MIC (Staphylococcus aureus [5]): 8 µg/mL (≈ 19.4 µM)
Cc1onc(-c2ccccc2)c1C(=O)N[C@@H]1C(=O)N2[C@@H]1SC(C)(C)[C@@H]2C(=O)O |  |  |  |  |  |  |  |  |  | inhibition (Bacillus subtilis [22]): Active; inhibition (Bacillus subtilis [23]): Active
CC(=O)NC[C@H]1CN(c2ccc(N3CCOCC3)c(F)c2)C(=O)O1 [LINEZOLID] |  | 32 (≈ 94.9 µM) |  | 16 (≈ 47.4 µM) |  | 16 (≈ 47.4 µM) | 32 (≈ 94.9 µM) | 16 (≈ 47.4 µM) | 32 (≈ 94.9 µM) | MBC (Staphylococcus aureus [16]): 8 µg/mL (≈ 23.7 µM)
N[C@@H]1CONC1=O |  |  |  |  |  |  |  |  |  | inhibition (Bacillus subtilis [24]): Active; inhibition (Bacillus subtilis [25]): Active
Cc1nc(-c2ccc(-c3ccccc3)cc2)sc1-c1cnc(NC(=N)N)s1 | 8 (≈ 20.4 µM) | 16 (≈ 40.9 µM) | 16 (≈ 40.9 µM) | 8 (≈ 20.4 µM) | 8 (≈ 20.4 µM) | 16 (≈ 40.9 µM) |  |  | 32 (≈ 81.7 µM) | MIC (Staphylococcus aureus [14]): 16 µg/mL (≈ 40.9 µM); MBC (Staphylococcus aureus [16]): 8 µg/mL (≈ 20.4 µM); MIC (Staphylococcus aureus [17]): 8 µg/mL (≈ 20.4 µM)
Cc1nc(-c2ccc3ccccc3c2)sc1-c1cnc(N)s1 | > 64 | > 64 | > 64 | > 64 | > 64 | > 64 |  |  |  | 
CCCCc1ccc(-c2nc(C)c(-c3cnc(N)s3)s2)cc1 | > 64 | > 64 | > 64 | > 64 | > 64 | > 64 |  |  |  | 
Cc1nc(-c2ccc3ccccc3c2)sc1-c1cnc(NN)s1 | 16 (≈ 47.3 µM) | > 64 | 16 (≈ 47.3 µM) | 16 (≈ 47.3 µM) | 16 (≈ 47.3 µM) | 64 (≈ 189 µM) | > 64 | > 64 |  | MIC (Staphylococcus aureus [4]): 8 µg/mL (≈ 23.6 µM); MIC (Staphylococcus aureus [5]): 8 µg/mL (≈ 23.6 µM)

Source: ChEMBL document CHEMBL4130411, “Arylthiazole antibiotics targeting intracellular methicillin-resistant Staphylococcus aureus (MRSA) that interfere with bacterial cell wall synthesis” (Eur J Med Chem, 2017)
